pIC50: −log10 of the molar value.

This test deals with Plasmodium falciparum. Description: In vitro activity against Plasmodium falciparum. Type of test: functional, organism-based. In outline: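 P. falciparum cultures at 0.3-0.5% parasitemia (percentage of infected erythrocytes) exposed to drug for one parasite cycle (48 h). Some drugs were dissolved in DMSO, then diluted in culture medium (final DMSO ≤0.25%). [3H]hypoxanthine was then added for 18 h to measure viability. IC50 is 50% inhibition of parasite growth, given as the mean of at least two independent experiments in triplicate using different stock solutions.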
For orientation: pIC50 means the IC50 on a negative log10 scale, so that one unit is a factor of ten. Compound `CCCCCCCCCCCCCCCC[N+](CC)(CC)CC` gave a pIC50 of 6.85.
The value for `CCCCCCCCCCCC[N+](C)(C)CCCCCCCCCCCCCCCC[N+](C)(C)CCCCCCCCCCCC` was 5.74; that for `CCCCCCCC[N+](C)(C)CCO` was 5.41.
In the case of `CCCCCCCCCCCC[N+](C)(C)CCCCCC[N+](C)(C)CCCCCCCCCCCC`, the pIC50 was 6.66.
`CC[N+](CC)(CC)CCCCCCCCCCCC[N+](CC)(CC)CC` had a negative-log IC50 (pIC50) of 7.35.
For the compound `C=CC[N+](C)(CC=C)CCCCCCCCCCCC`, the pIC50 is 6.85.
The value for `C#CCC[N+](C)(C)CCCCCCCCCCCC` was 6.64; that for `C#CC[N+](C)(CC#C)CCCCCCCCCCCC` was 6.42; that for `C#CC[N+](C)(C)CCCCCCCCCCCC` was 6.44.
For the compound `CCCCC[N+](C)(C)CC(C)O` (stereo unspecified), the negative logarithm of the IC50 (pIC50) was 3.94.
In the case of `C=CC[N+](C)(C)CCCCCCCCCCCC` it was 6.57; in that of `CCCCCCCCCCCC[N+](C)(C)CCCCCCCCCCCC[N+](C)(C)CCCCCCCCCCCC`, 6.74; in that of `CCCCCCCCCCCCCCCC[N+]1(C)CCCC1`, 6.38.
The value for `CCCCCC[N+](CC)(CC)CC` was 5.01; that for `CCCCCCCCCCCCCC[N+]1(C)CCCC1` was 6.57; that for `CCCCCC[N+]1(C)CCCC1` was 4.59.
The value for `CC[N+](CC)(CC)CCCCCC[N+](CC)(CC)CCCCCC[N+](CC)(CC)CC` was 3.10; that for `CCCCCCCCCCCC[N+](C)(C)C(C)C(O)c1ccccc1` (stereo unspecified) was 6.17.
For the compound `CCCCCCCC[N+](C)(C)C`, the negative logarithm of the IC50 (pIC50) was 5.30.
In the case of `CC[N+](CC)(CC)CCCCCCCCCCCCCCCCCCCCC[N+](CC)(CC)CC` it was 11.52; in that of `C[N+](C)(C)CCCCCCCCc1ccccc1`, 6.21; in that of `C[N+]1(CCCCCCCCCCCC[N+]2(C)CCCC2)CCCC1`, 7.89.
Consider `CCCCCCCCCCCCCCCCCC[N+](CC)(CC)CC`, for which the pIC50 was 6.57.
In the case of `CCCCCCCCCCCC[N+]1(C)CCCC1` it was 6.66.
The value for `C[N+](C)(C)CCCCCCCCCCCCCCCC[N+](C)(C)C` was 8.40; that for `C#CCC[N+](C)(C)CCCCCCCCCCCC[N+](C)(C)CCC#C` was 7.36; that for `CCCCCCCCCCCC[N+](C)(C)CCC[N+](C)(C)CCCCCCCCCCCC` was 4.97.
Consider `C=CC[N+](CC)(CC)CCCCCCCCCCCC[N+](CC)(CC)CC=C`, for which the pIC50 was 8.28.
In the case of `CCCCCCCCCCCCCCCC[N+](C)(C)CCO` it was 6.09.
`CC[N+](CC)(CC)CCCCCCCCCCCCCCCC[N+](CC)(CC)CC` had a pIC50 of 8.80. This pIC50 lies 2.71 log units higher than the previous one.
For `CC[N+](CC)(CC)CCCCCCCC[N+](CC)(CC)CC`, the pIC50 is 6.27.
In the case of `CC[N+](CC)(CCO)CCCCCCCCCCCCCCCC[N+](CC)(CC)CCO` it was 8.31.
In the case of `C[N+]1(CCCCCCCCCCCCCCCC[N+]2(C)CCCC2)CCCC1`, the pIC50 was 9.19.
In the case of `C#CC[N+](C)(C)CCCCCCCCCCCC[N+](C)(C)CC#C` it was 8.12; in that of `CCCCCCCCCCCC[N+](C)(C)CC(C)O` (stereo unspecified), 6.37; in that of `C[N+]1(CCCCCCCCCCCCCC[N+]2(C)CCCC2)CCCC1`, 8.96.

Source of the values: ChEMBL document CHEMBL1133585, “Antimalarial activity of compounds interfering with Plasmodium falciparum phospholipid metabolism: comparison between mono- and bisquaternary ammonium salts” (J Med Chem, 2000).
